Laboratory results reported in ChEMBL document CHEMBL1154448, “Thiazolyl/oxazolyl formazanyl indoles as potent anti-inflammatory agents” (Eur J Med Chem, 2008).

Experiments:
Rattus norvegicus [1] = experiment: Antiinflammatory activity in Albino rat assessed as inhibition of carrageenan-induced paw edema at 50 mg/kg, po administered 1 hr before carrageenan challenge by micro-pipette method relative to control; type: functional; parameters: scale not given: the % may be the effect or the level left
Method in brief: (§1)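 Rats of either sex, 75-125 g, in groups of 6 (one control group). Compounds were suspended in gum acacia and given orally 1 h before carrageenin. Foot volume was measured by micro-pipette before and at 1 and 3 h after carrageenin. % activity was calculated from the mean oedema volumes of treated (Vt) and control (Vc) groups.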

[2] = Acute toxicity in ip dosed albino mouse assessed as mortality after 24 hrs; type: organism-based; settings: in vivo, read-out: ALD50
Method in brief: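 Albino mice of either sex (20-28 g), separate groups given graded intraperitoneal doses; percent mortality recorded 24 h after dosing; approximate 50% lethal dose (ALD50) calculated by the method of Smith.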

Mus musculus [3] = experiment: Analgesic activity in mouse assessed as protection against phenylquinone-induced writhes at 50 mg/kg, po administered 1 hr before phenylquinone challenge relative to control; type: functional
Method in brief: (§2)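 Mice in groups of 5 were dosed orally and, 1 h later, injected i.p. with 0.25 mL of 0.02% phenylquinone in 5% ethanol. Writhes per mouse were counted for 5 min, between 5 and 10 min after the irritant. % protection = (1 − mean writhes in test group / mean writhes in control group) × 100.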

Mus musculus [4] = experiment: Analgesic activity in mouse assessed as protection against phenylquinone-induced writhes at 25 mg/kg, po administered 1 hr before phenylquinone challenge relative to control; type: functional; method in brief: as §2
[5] = Toxicity in ip dosed Albino rat assessed as ulcerogenic activity after 8 hrs; type: organism-based; settings: in vivo, read-out: UD50
Method in brief: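 Adult albino rats of either sex, in groups of 10, non-pregnant, fasted 24 h with water allowed. Drugs were given i.p. and animals killed 8 h later. Stomach, duodenum and jejunum were examined with a hand lens for epithelial shedding, red spots or bleeding, and erosion or ulceration. Any one sign was scored as ulcerogenic. Result reported as UD50.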

Rattus norvegicus [6] = experiment: Antiinflammatory activity in Albino rat assessed as inhibition of carrageenan-induced paw edema at 100 mg/kg, po administered 1 hr before carrageenan challenge by micro-pipette method relative to control; type: functional; parameters: scale not given: the % may be the effect or the level left; method in brief: as §1
Rattus norvegicus [7] = experiment: Antiinflammatory activity in Albino rat assessed as inhibition of carrageenan-induced paw edema at 25 mg/kg, po administered 1 hr before carrageenan challenge by micro-pipette method relative to control; type: functional; parameters: scale not given: the % may be the effect or the level left; method in brief: as §1
Mus musculus [8] = experiment: Analgesic activity in mouse assessed as protection against phenylquinone-induced writhes at 100 mg/kg, po administered 1 hr before phenylquinone challenge relative to control; type: functional; method in brief: as §2

SMILES | Activity (Rattus norvegicus [1]) [%] | LD50 at 24 h [2] [mg/kg] | Activity (Mus musculus [3]) [%] | Activity (Mus musculus [4]) [%] | TD50 at 8 h [5] [mg/kg] | Activity (Rattus norvegicus [6]) [%] | Activity (Rattus norvegicus [7]) [%] | Activity (Mus musculus [8]) [%]
Clc1ccc(/N=N/C(=N\c2nc(-c3c(-c4ccc(Cl)cc4)[nH]c4ccccc34)co2)c2c(-c3ccccc3)[nH]c3ccccc23)cc1 | 27.9 | > 800 | 26.3 |  |  |  |  | 
Cc1[nH]c2ccccc2c1/C=N/c1nc(-c2c(-c3ccc(Cl)cc3)[nH]c3ccccc23)cs1 | 53.3 | > 1000 | 51.4 | 35.1 | 200 | 68.2 | 36.4 | 64.6
COc1ccc(/N=N/C(=N\c2nc(-c3c(-c4ccc(Cl)cc4)[nH]c4ccccc34)cs2)c2c[nH]c3ccccc23)cc1 | 19.2 | > 800 | 18.8 |  |  |  |  | 
Clc1ccc(/N=N/C(=N\c2nc(-c3c(-c4ccc(Cl)cc4)[nH]c4ccccc34)co2)c2c[nH]c3ccccc23)cc1 | 16.2 | > 800 | 14.7 |  |  |  |  | 
Clc1ccc(/N=N/C(=N\c2nc(-c3c(-c4ccc(Cl)cc4)[nH]c4ccccc34)cs2)c2c(-c3ccccc3)[nH]c3ccccc23)cc1 | 23.1 | > 800 | 21.9 |  |  |  |  | 
Clc1ccc(/N=N/C(=N\c2nc(-c3c(-c4ccc(Cl)cc4)[nH]c4ccccc34)cs2)c2c[nH]c3ccccc23)cc1 | 9.6 | > 800 | 8.5 |  |  |  |  | 
Cc1[nH]c2ccccc2c1/C=N/c1nc(-c2c(-c3ccc(Cl)cc3)[nH]c3ccccc23)co1 | 21.3 | > 800 | 19.9 |  |  |  |  | 
COc1ccc(/N=N/C(=N\c2nc(-c3c(-c4ccc(Cl)cc4)[nH]c4ccccc34)co2)c2c[nH]c3ccccc23)cc1 | 20.6 | > 800 | 19.2 |  |  |  |  | 
COc1ccc(/N=N/C(=N\c2nc(-c3c(-c4ccc(Cl)cc4)[nH]c4ccccc34)co2)c2c(-c3ccccc3)[nH]c3ccccc23)cc1 | 17.6 | > 800 | 15.2 |  |  |  |  | 
CCc1[nH]c2ccccc2c1C(=N/c1nc(-c2c(-c3ccc(Cl)cc3)[nH]c3ccccc23)co1)/N=N/c1ccc(OC)cc1 | 25.2 | > 800 | 23.9 |  |  |  |  | 
COc1ccc(/N=N/C(=N\c2nc(-c3c(-c4ccc(Cl)cc4)[nH]c4ccccc34)cs2)c2c(-c3ccccc3)[nH]c3ccccc23)cc1 | 11.5 | > 800 | 10.5 |  |  |  |  | 
CCc1[nH]c2ccccc2c1C(=N/c1nc(-c2c(-c3ccc(Cl)cc3)[nH]c3ccccc23)cs1)/N=N/c1ccc(OC)cc1 | 13.5 | > 800 | 12.3 |  |  |  |  | 
COc1ccc(/N=N/C(=N\c2nc(-c3c(-c4ccc(Cl)cc4)[nH]c4ccccc34)cs2)c2c(C)[nH]c3ccccc23)cc1 | 15.4 | > 800 | 13.7 |  |  |  |  | 
Clc1ccc(-c2[nH]c3ccccc3c2-c2csc(/N=C/c3c[nH]c4ccccc34)n2)cc1 | 31.8 | > 800 | 30.6 |  |  |  |  | 
Clc1ccc(-c2[nH]c3ccccc3c2-c2csc(/N=C/c3c(-c4ccccc4)[nH]c4ccccc34)n2)cc1 | 19.7 | 800 |  |  |  |  |  | 
COc1ccc(/N=N/C(=N\c2nc(-c3c(-c4ccc(Cl)cc4)[nH]c4ccccc34)co2)c2c(C)[nH]c3ccccc23)cc1 | 19.1 | > 800 | 17.8 |  |  |  |  | 
CCc1[nH]c2ccccc2c1C(=N/c1nc(-c2c(-c3ccc(Cl)cc3)[nH]c3ccccc23)co1)/N=N/c1ccc(Cl)cc1 | 23.5 | > 800 | 21.5 |  |  |  |  | 
Cc1[nH]c2ccccc2c1C(=N/c1nc(-c2c(-c3ccc(Cl)cc3)[nH]c3ccccc23)cs1)/N=N/c1ccc(Cl)cc1 | 21.2 | > 800 | 19.8 |  |  |  |  | 
Clc1ccc(-c2[nH]c3ccccc3c2-c2coc(/N=C/c3c[nH]c4ccccc34)n2)cc1 | 22.7 | > 800 | 20.9 |  |  |  |  | 
CCc1[nH]c2ccccc2c1/C=N/c1nc(-c2c(-c3ccc(Cl)cc3)[nH]c3ccccc23)co1 | 17.3 | > 800 | 16.2 |  |  |  |  | 
CCc1[nH]c2ccccc2c1C(=N/c1nc(-c2c(-c3ccc(Cl)cc3)[nH]c3ccccc23)cs1)/N=N/c1ccc(Cl)cc1 | 17.3 | > 800 | 16.2 |  |  |  |  | 
CCCCC1C(=O)N(c2ccccc2)N(c2ccccc2)C1=O [PHENYLBUTAZONE] | 38.8 |  | 37.2 | 13.7 | 66.7 | 65.4 | 15.2 | 62.3
Clc1ccc(-c2[nH]c3ccccc3c2-c2coc(/N=C/c3c(-c4ccccc4)[nH]c4ccccc34)n2)cc1 | 25.3 | > 800 | 23.7 |  |  |  |  | 
CCc1[nH]c2ccccc2c1/C=N/c1nc(-c2c(-c3ccc(Cl)cc3)[nH]c3ccccc23)cs1 | 25.8 | > 800 | 23.2 |  |  |  |  | 
Cc1[nH]c2ccccc2c1C(=N/c1nc(-c2c(-c3ccc(Cl)cc3)[nH]c3ccccc23)co1)/N=N/c1ccc(Cl)cc1 | 22.1 | > 800 | 21.2 |  |  |  |  | 
